# In PubChem BioAssay AID588768 (The Scripps Research Institute Molecular Screening Center, 2011):
# Active and inactive are the calls of the source.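 Rule for the calls: active = cytotoxic, with CC50, the dose killing half the cells, at or below 5 µM in either medium; inactive = CC50 above 5 µM in every panel.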
# Experiment: cytotoxicity in HEK293T cells, dose response, cytotoxicity control for pPAFAH inhibitor project, cell-based, WST-1 absorbance, serum-free and serum media, powder (AID 588768)
# Details: HEK293T viability
# Procedure, shortened: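 Test system: HEK 293T cells; Medium: DMEM with or without 10% FCS; Compound: 7-point 1:5 series up to 50 µM; Timing: 48 h exposure at 37 °C; Measured by: WST-1 colorimetric absorbance; Control set: no-compound cells high, no-cell wells low.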
Compound,CC50 (with 10% FCS),CC50 (without serum)
Cc1cc(N2CCN(C(=O)Oc3ccc(-c4ccccc4)cn3)CC2)c2ccccc2n1,35 µM (inactive),6.7 µM (inactive)
Cc1cc(N2CCN(C(=O)Oc3ccc(-c4ccccc4)cc3)CC2)c2ccccc2n1,12 µM (inactive),1.8 µM
Cc1cc(N2CCN(C(=O)Oc3ccc([N+](=O)[O-])cc3)CC2)c2ccccc2n1,13 µM (inactive),0.061 µM
